Laboratory results as given in ChEMBL document CHEMBL4725490, “Decreasing HepG2 Cytotoxicity by Lowering the Lipophilicity of Benzo[d]oxazolephosphinate Ester Utrophin Modulators” (ACS Med Chem Lett, 2020).
Values after ≈ are worked out from the molar mass of the structure shown. Active and inactive are the calls of the source. The rule behind the calls is not given here.

Assays:
[1] = Inhibition of firefly luciferase activity using ATP as substrate preincubated followed by substrate addition and measured after 15 mins by firefly luciferase reporter gene assay; design: species or system Photinus pyralis
In short: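 Biochemical counter-screen measuring direct inhibition of recombinant firefly luciferase enzyme activity, used to flag interference in the H2K reporter assay.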

[2] = Lipophilicity, log D of the compound at pH 7.4; conditions: buffer
[3] = Kinetic aqueous solubility of the compound
[4] = Protein binding in mouse plasma
[5] = Intrinsic clearance in mouse hepatocyte; conditions: hepatocytes
[6] = Half life in mouse hepatocyte; conditions: hepatocytes
[7] = Apparent permeability across apical to basolateral side in human Caco2 cells; conditions: Caco-2
[8] = Apparent permeability across basolateral to apical side in human Caco2 cells; conditions: Caco-2
[9] = species on record: Mus musculus; assay: Modulation activity of utrophin in dystrophic mouse muscle cells assessed increase in utrophin protein level by western blot analysis relative to control; conditions: filed as modulator
In short: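 LUmdx dystrophic mouse muscle cells were treated with compound, and utrophin protein was quantified by Western blot. Values are fold increase in utrophin level.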

[10] = system: HepG2; assay: Cytotoxicity against human HepG2 cells assessed as reduction in cell viability incubated for 40 hrs by cell titer glo assay; assay type: ADME, cell-based; conditions: HepG2, 40 h

Row | IC50 [1] | logD [2] | solubility kinetic [3] | fraction unbound [4] | CLH [5] | half-life [6] | IC50 ([1]; read-out: IC50) | Papp A→B [7] | Papp B→A [8] | Activity [9] | SMILES | IC50 [10] | PPB [4]
1 | Not Active | 3.33 | 446 µM (≈ 157 µg/mL) | 0.03 | > 250 µL/min/10^6 cells | < 3 min | – | – | – | – | CCP(=O)(OC)c1ccc2nc(-c3ccccc3C(F)F)oc2c1 (stereo not given) | – | –
2 | Not Active | 2.98 | 556 µM (≈ 195 µg/mL) | 0.04 | – | – | – | – | – | Active | CCP(=O)(OC)c1ccc2nc(-c3ccc(C(F)F)cc3)oc2c1 (stereo not given) | – | –
3 | – | – | – | – | – | 13 min | > 30 µM | 13.3 ×10⁻⁶ cm/s | 9.37 ×10⁻⁶ cm/s | – | CCP(=O)(OC)c1ccc2oc(-c3cccc(OC(F)F)c3)nc2c1 (stereo not given) | – | –
4 | – | 3.09 | > 250 µM | 0.06 | – | 20 min | 2.48 µM | 14.2 ×10⁻⁶ cm/s | 10.1 ×10⁻⁶ cm/s | – | CCP(=O)(OC)c1ccc2oc(-c3cccc(C(F)F)c3)nc2c1 (stereo not given) | – | –
5 | Not Active | – | – | – | – | > 240 min | – | 12.3 ×10⁻⁶ cm/s | 11 ×10⁻⁶ cm/s | – | CCP(=O)(OC)c1ccc2oc(-c3ccnc(C(F)(F)F)c3)nc2c1 (stereo not given) | 200 µM | –
6 | Not Active | 3.59 | 469 µM (≈ 173 µg/mL) | 0.03 | – | 38 min | – | 12.3 ×10⁻⁶ cm/s | 11.5 ×10⁻⁶ cm/s | – | CCP(=O)(OC)c1ccc2nc(-c3ccc(F)cc3C(F)F)oc2c1 (stereo not given) | – | –
7 | Not Active | 2.08 | 487 µM (≈ 172 µg/mL) | 0.23 | – | > 240 min | – | – | – | – | CCP(=O)(OC)c1ccc2nc(-c3cncc(C(F)F)c3)oc2c1 (stereo not given) | – | –
8 | Not Active | 3.2 | 8.4 µM (≈ 3.09 µg/mL) | 0.04 | – | 37 min | – | 18.1 ×10⁻⁶ cm/s | 15.9 ×10⁻⁶ cm/s | – | CCP(=O)(OC)c1ccc2nc(-c3cccc(OC(F)F)c3)oc2c1 (stereo not given) | – | –
9 | Not Active | 2.41 | 603 µM (≈ 223 µg/mL) | 0.2 | – | > 240 min | – | – | – | – | CCP(=O)(OC)c1ccc2nc(-c3cncc(C(F)(F)F)c3)oc2c1 (stereo not given) | – | –
10 | – | 2.6 | 834 µM (≈ 307 µg/mL) | 0.07 | – | > 240 min | > 30 µM | 21.8 ×10⁻⁶ cm/s | 16.9 ×10⁻⁶ cm/s | – | CCP(=O)(OC)c1ccc2nc(-c3ccnc(OC(F)F)c3)oc2c1 (stereo not given) | – | –
11 | – | 2.2 | 733 µM (≈ 270 µg/mL) | 0.14 | – | > 240 min | > 30 µM | 22.3 ×10⁻⁶ cm/s | 20.6 ×10⁻⁶ cm/s | Active | CCP(=O)(OC)c1ccc2oc(-c3ccnc(OC(F)F)c3)nc2c1 (stereo not given) | 200 µM | –

The remaining lines, values behind:

Row | SMILES | IC50 [1] | logD [2] | solubility kinetic [3] | fraction unbound [4] | CLH [5] | half-life [6] | IC50 ([1]; read-out: IC50) | Papp A→B [7] | Papp B→A [8] | Activity [9] | IC50 [10] | PPB [4]
12 | CCP(=O)(OC)c1ccc2oc(-c3cccc(OC)c3)nc2c1 (stereo not given) | – | 3.19 | > 250 µM | 0.04 | – | < 3 min | 0.088 µM | 15.7 ×10⁻⁶ cm/s | 12.6 ×10⁻⁶ cm/s | – | – | –
13 | CCP(=O)(OC)c1ccc2oc(-c3ccc4c(c3)OC(F)(F)O4)nc2c1 (stereo not given) | – | 2.4 | 576 µM (≈ 220 µg/mL) | 0.02 | – | 154 min | 23.6 µM | 12.7 ×10⁻⁶ cm/s | 11.7 ×10⁻⁶ cm/s | – | – | –
14 | CCP(=O)(OC)c1ccc2oc(-c3ccc(F)cc3C(F)F)nc2c1 (stereo not given) | Not Active | 3.4 | 518 µM (≈ 191 µg/mL) | 0.03 | – | 13 min | – | – | – | – | – | –
15 | CCP(=O)(OC)c1ccc2oc(-c3cccnc3C(F)(F)F)nc2c1 (stereo not given) | Not Active | 2.2 | 854 µM (≈ 316 µg/mL) | 0.11 | – | 4 min | – | – | – | – | – | –
16 | CCP(=O)(OC)c1ccc2oc(-c3cncc(C(F)F)c3)nc2c1 (stereo not given) | Not Active | 1.86 | 440 µM (≈ 155 µg/mL) | 0.26 | – | > 240 min | – | – | – | – | – | –
17 | CCP(=O)(OC)c1ccc2oc(-c3ccccc3C(F)F)nc2c1 (stereo not given) | – | 2.8 | > 250 µM | 0.03 | – | < 3 min | 5.73 µM | 16.2 ×10⁻⁶ cm/s | 11.2 ×10⁻⁶ cm/s | – | – | –
18 | CCP(=O)(OC)c1ccc2oc(-c3cncc(C(F)(F)F)c3)nc2c1 (stereo not given) | Not Active | 2.44 | 477 µM (≈ 177 µg/mL) | 0.25 | – | > 240 min | – | – | – | Active | – | –
19 | CCP(=O)(OC)c1ccc2nc(-c3cccnc3C(F)(F)F)oc2c1 (stereo not given) | Not Active | 1.98 | 699 µM (≈ 259 µg/mL) | 0.24 | – | 5 min | – | – | – | – | – | –
20 | CCP(=O)(OC)c1ccc2oc(-c3ccc(F)cc3)nc2c1 (stereo not given) | – | 2.8 | 378 µM (≈ 121 µg/mL) | – | – | – | 0.115 µM | 18 ×10⁻⁶ cm/s | 15.7 ×10⁻⁶ cm/s | – | 200 µM | 95%
21 | CCP(=O)(OC)c1ccc2oc(-c3cccc(C(F)(F)F)c3)nc2c1 (stereo not given) | – | – | – | – | – | – | 12.1 µM | – | – | – | – | –
22 | CCP(=O)(OC)c1ccc2nc(-c3ccc4c(c3)OC(F)(F)O4)oc2c1 (stereo not given) | – | – | 574 µM (≈ 219 µg/mL) | 0.02 | – | 154 min | > 30 µM | 17.2 ×10⁻⁶ cm/s | 16.2 ×10⁻⁶ cm/s | – | 68.9 µM | –
23 | CCP(=O)(OC)c1ccc2oc(-c3ccc(OC)cc3)nc2c1 (stereo not given) | – | – | 265 µM (≈ 87.8 µg/mL) | – | – | – | 0.19 µM | 13.3 ×10⁻⁶ cm/s | 10.7 ×10⁻⁶ cm/s | – | 200 µM | –
24 | CCP(=O)(OC)c1ccc2oc(-c3ccc(C(F)F)cc3)nc2c1 (stereo not given) | Not Active | 3.06 | 530 µM (≈ 186 µg/mL) | 0.02 | – | – | – | – | – | – | – | –
25 | CCP(=O)(OC)c1ccc2oc(-c3ccccc3OC(F)F)nc2c1 (stereo not given) | Not Active | 2.45 | 366 µM (≈ 134 µg/mL) | 0.03 | – | < 3 min | – | 18.8 ×10⁻⁶ cm/s | 15.7 ×10⁻⁶ cm/s | – | – | –
